# Measurements collected from several papers.
# Protocols differ between the studies behind these lines.
# Target: Serine/threonine-protein kinase LATS1 (LATS1, Homo sapiens, UniProt O95835)
# Sequence (O95835 1-1130, as in one of the studies): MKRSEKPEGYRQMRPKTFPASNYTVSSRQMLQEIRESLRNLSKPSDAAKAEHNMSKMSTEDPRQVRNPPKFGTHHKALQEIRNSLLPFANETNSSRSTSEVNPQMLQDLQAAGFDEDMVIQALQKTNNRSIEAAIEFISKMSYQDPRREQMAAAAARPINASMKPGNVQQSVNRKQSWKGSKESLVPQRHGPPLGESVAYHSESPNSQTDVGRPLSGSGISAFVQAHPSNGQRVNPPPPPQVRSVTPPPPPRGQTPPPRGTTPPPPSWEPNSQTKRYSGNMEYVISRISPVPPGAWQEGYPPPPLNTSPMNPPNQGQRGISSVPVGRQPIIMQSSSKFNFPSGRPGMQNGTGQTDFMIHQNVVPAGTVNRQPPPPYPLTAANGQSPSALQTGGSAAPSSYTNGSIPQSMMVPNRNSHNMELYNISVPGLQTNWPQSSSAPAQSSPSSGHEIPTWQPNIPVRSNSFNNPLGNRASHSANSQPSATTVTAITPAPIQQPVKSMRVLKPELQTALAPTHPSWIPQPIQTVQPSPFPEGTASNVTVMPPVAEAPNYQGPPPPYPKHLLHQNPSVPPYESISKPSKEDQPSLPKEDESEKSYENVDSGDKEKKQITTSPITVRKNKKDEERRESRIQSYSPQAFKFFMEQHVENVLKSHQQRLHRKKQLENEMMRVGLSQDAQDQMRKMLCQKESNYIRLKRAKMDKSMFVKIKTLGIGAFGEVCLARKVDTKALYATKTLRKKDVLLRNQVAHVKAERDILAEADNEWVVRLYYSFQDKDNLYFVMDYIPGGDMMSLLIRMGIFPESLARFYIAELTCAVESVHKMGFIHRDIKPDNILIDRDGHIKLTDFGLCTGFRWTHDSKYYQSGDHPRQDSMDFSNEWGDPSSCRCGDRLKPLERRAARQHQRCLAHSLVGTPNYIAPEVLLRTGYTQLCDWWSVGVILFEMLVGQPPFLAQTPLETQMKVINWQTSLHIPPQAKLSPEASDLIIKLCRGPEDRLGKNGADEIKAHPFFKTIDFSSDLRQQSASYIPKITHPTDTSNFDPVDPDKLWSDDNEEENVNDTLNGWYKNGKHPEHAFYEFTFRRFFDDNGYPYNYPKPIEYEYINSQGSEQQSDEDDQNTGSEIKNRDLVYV
SMILES,read-out,mode,technique,concentration,quantity,result
Nc1ncnc2occ(-c3ccc(NC(=O)Nc4cc(C(F)(F)F)ccc4F)cc3)c12,cell-free assay,inhibitor,,20 µM,remaining signal,33%
COc1cccc2c(NCc3ccccc3)nc(-n3c(N)nc4ccccc43)nc12,target engagement in cells,inhibitor,chemoproteomics,20 mM,inhibition,-30.5%
CC(C)(O)[C@H]1CC[C@H](Nc2ccc3ncc(-c4cccc(C(F)(F)F)c4)n3n2)CC1,enzyme activity,inhibitor,,1 µM,remaining activity,96.1%
O=C(NC[C@@H]1[C@H]2CN(C(=O)OCc3cc(C(F)(F)F)cc(C(F)(F)F)c3)C[C@@H]12)c1ccc2[nH]nnc2c1,cell-free assay,,competition with immobilised ligand,1 µM,remaining binding,96%
CC1CCCN1c1nccc(-c2cnn3ncccc23)n1 (stereo not shown),binding,,,1 µM,remaining binding,100%
CC(=O)N1CCC(c2ccc(C(=O)NC(=N)N)cc2C(F)(F)F)CC1,cell-free assay,,competition with immobilised ligand,1 µM,remaining binding,72%
Cn1cnc(Br)c1C1=CN(c2ncnc3[nH]cnc23)CCS1,enzyme activity,inhibitor,radiometric,50 nM,inhibition,51.5%
COc1cc(-c2cc(-c3ccc(N4CCNCC4)cc3)cnc2C)cc(OC)c1OC,enzyme activity,inhibitor,,1 µM,inhibition,7%
CCCCNc1ncc2c(-c3ccc(F)cc3)nn(C[C@H]3CC[C@H](N)CC3)c2n1,target engagement in cells,inhibitor,chemoproteomics,20 mM,inhibition,7.3%
Cc1sc(C(=O)NC2COC2)cc1-n1cc(NC(=O)Nc2c(F)cccc2Cl)cn1,enzyme activity,inhibitor,,10 µM,remaining activity,97.2%
Cc1ccc(C(=O)Nc2ccc(CN3CCN(C)CC3)c(C(F)(F)F)c2)cc1C#Cc1cnc2cccnn12,enzyme activity,inhibitor,,23.5 nM,remaining activity,93%
O=C(Nc1cnn(-c2csc(C(=O)NC3COC3)c2)c1)Nc1ccccc1Cl,enzyme activity,inhibitor,,5 µM,remaining activity,106%
CN1CCN(c2cnc3c(C4CCN(C(=O)c5ccc(OC(F)(F)F)cc5N)CC4)ncnc3c2)CC1,cell-free assay,,competition with immobilised ligand,1 µM,remaining binding,81%
